Columns and labels:
Mus musculus [1] = assay: Effect on skeletal muscle tone, after 1 hour of peroral administration in mouse at a dose of 200 mg/kg; type: functional; details: Muscle tissue, route oral
How it was run: (§1)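 Male mice were placed for 1 h on a 60° inclined wire screen just after dosing and 4 h later. In a second test, trained mice hung by the forepaws from a horizontal 1.8 mm wire 15 cm up; normal mice touch it with a hind paw within 2 s and stay ≥1 min. ED50 is the dose making 50% fall. Dosing was oral in gum arabic suspension at 10 mL/kg after an overnight fast.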

Mus musculus [2] = assay: Activity of inclined screen in mouse, after 5 hour of peroral administration in mouse at a dose of 100 mg/kg; type: functional; details: route oral
How it was run: (§2)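 Male mice dosed orally (arabic gum suspension, 10 mL/kg, fasted overnight) 1 or 5 h before testing. Placed for 1 h on a wire screen bent at 60° to the horizontal. Ataxic or miorelaxed mice slide off. ED50 is the dose at which 50% of mice fall, by probit analysis. Ten animals per dose, with vehicle controls.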

Mus musculus [3] = assay: Potentiation against pentobarbital-induced sleeping, after 1 hour of peroral administration in mouse at a dose of 100 mg/kg; type: functional; details: route oral
How it was run: (§3)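 Female mice fasted overnight, dosed orally 1 or 5 h beforehand as arabic gum suspension, 10 mL/kg, with vehicle controls. Subhypnotic pentobarbital 10 mg/kg iv; 3 min later placed on back, effect scored as complete loss of righting reflex for at least 15 s. ED50 = dose producing this in 50% of mice, probit analysis.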

Mus musculus [4] = assay: Potentiation against pentobarbital-induced sleeping, after 5 hour of peroral administration in mouse at a dose of 100 mg/kg; type: functional; details: route oral; how it was run: as §3
Mus musculus [5] = assay: Anticonvulsant activity against pentylenetetrazole-induced convulsions, after 1 hour of peroral administration in mouse at a dose of 100 mg/kg; type: functional; details: route oral
How it was run: (§4)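 Compounds were dosed as bases suspended in arabic gum at 10 mL/kg orally, after an overnight fast, with vehicle controls. Protection meant no bilateral forepaw clonic seizures or head twitches (tryptamine), or no tonic hind-limb extension (the other two). ED50 is the dose protecting 50%, by probit analysis.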

Mus musculus [6] = assay: Anticonvulsant activity against electroshock-induced convulsions, after 1 hour of peroral administration in mouse at a dose of 100 mg/kg; type: functional; details: route oral; how it was run: as §4
Mus musculus [7] = assay: Anticonvulsant activity against tryptamine-induced convulsions, after 1 hour of peroral administration in mouse at a dose of 40 mg/kg; type: functional; details: route oral; how it was run: as §4
Rattus norvegicus [8] = assay: Inhibitory activity against norepinephrine-induced lethality, after 1 hour of peroral administration in rat at a dose of 40 mg/kg; type: functional; details: route oral
How it was run: (§5)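 Rats (80–90 g) dosed orally (arabic gum, 10 mL/kg) 1 or 5 h before norepinephrine 0.5 mg/kg iv, which kills unprotected rats within 30 min. ED50 is the dose protecting 50% of rats from lethality, by probit analysis.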

Rattus norvegicus [9] = assay: Inhibitory activity against norepinephrine-induced lethality, after 5 hour of peroral administration in rat at a dose of 40 mg/kg; type: functional; details: route oral; how it was run: as §5
Rattus norvegicus [10] = assay: Antagonistic activity against apomorphine-induced stereotypy in rats, by administering perorally at a dose of 100 mg/kg; type: functional; details: route oral
How it was run: (§6)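 Male rats fasted overnight and given oral doses in arabic gum suspension (10 mL/kg) 1 h, or 1 and 5 h, before challenge. Apomorphine 3 mg/kg iv, with stereotypy observed 20 min later. ED50 is the dose inhibiting stereotypy in 50% of rats, per Janssen's method. Parenthetical entries give the maximal dose and percent activity.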

Rattus norvegicus [11] = assay: Inhibition against conditioned avoidance response, after 1 hour of peroral administration in rats at a dose of 40 mg/kg; type: functional; details: route oral
How it was run: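 Male rats were trained in a shuttle box to avoid grid-floor shock by crossing compartments during a warning period. Dosing was oral as a gum arabic suspension at 10 mL/kg after an overnight fast. Percent inhibition was computed against a pretraining test. ED50 is the dose giving 50% inhibition.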

Mus musculus [12] = assay: Activity of inclined screen in mouse, after 1 hour of peroral administration in mouse at a dose of 100 mg/kg; type: functional; details: route oral; how it was run: as §2
Mus musculus [13] = assay: Inhibition of spontaneous locomotor activity, after 1 hour of peroral administration in mouse; type: functional; details: po
How it was run: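 Mice in groups of five were dosed orally with gum arabic suspensions at 10 mL/kg after an overnight fast, with a vehicle control group. Locomotion was counted for 10 min in a photocell activity cage, in at least two groups per dose. ED50, by probit analysis, is the dose giving 50% inhibition against controls.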

Mus musculus [14] = assay: Anticonvulsant activity against pentylenetetrazole-induced convulsions, after 1 hour of peroral administration in mouse at a dose of 15 mg/kg; type: functional; details: route oral; how it was run: as §4
dog (Canis familiaris) [15] = assay: Antagonistic activity against apomorphine-induced emesis, after 5 hour of peroral administration in dogs; details: Canis lupus familiaris, po
Mus musculus [16] = assay: Effect on skeletal muscle tone, after 1 hour of peroral administration in mouse at dose of 200 mg/kg; type: functional; details: Muscle tissue, route oral; how it was run: as §1
Mus musculus [17] = assay: Inhibitory activity against tremorine-induced salivation, after 1 hour of peroral administration in mouse at dose of 60 mg/kg; type: functional; details: route oral
How it was run: (§7)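 Male mice fasted overnight, dosed orally with arabic gum suspension (10 mL/kg) 1 or 5 h before test, vehicle controls included. Tremorine 20 mg/kg ip given 1 h after compounds; central (tremor) and peripheral (salivation) parasympathetic signs recorded. ED50 = dose protecting 50% of animals, by probit analysis.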

Mus musculus [18] = assay: Inhibitory activity against tremorine-induced tremors, after 5 hour of peroral administration in mouse at dose of 60 mg/kg; type: functional; details: route oral; how it was run: as §7
Mus musculus [19] = assay: Inhibitory activity against tremorine-induced salivation, after 5 hour of peroral administration in mouse at dose of 60 mg/kg; type: functional; details: route oral; how it was run: as §7
Mus musculus [20] = assay: Anticonvulsant activity against pentylenetetrazole-induced convulsions, after 1 hour of peroral administration in mouse at a dose of 9.4 mg/kg; type: functional; details: route oral; how it was run: as §4
dog (Canis familiaris) [21] = assay: Antagonistic activity against apomorphine-induced emesis, after 5 hour of peroral administration in dogs; details: Canis lupus familiaris, po; remark: listed apart in the source
Mus musculus [22] = assay: Effect on skeletal muscle tone, after 1 hour of peroral administration in mouse at a dose of 100 mg/kg; type: functional; details: Muscle tissue, route oral; how it was run: as §1
Mus musculus [23] = assay: Activity of inclined screen in mouse, after 5 hour of peroral administration in mouse at a dose of 60 mg/kg; type: functional; details: route oral; how it was run: as §2
Mus musculus [24] = assay: Anticonvulsant activity against electroshock-induced convulsions, after 5 hour of peroral administration in mouse at a dose of 40 mg/kg; type: functional; details: route oral; how it was run: as §4
Mus musculus [25] = assay: Anticonvulsant activity against electroshock-induced convulsions, after 1 hour of peroral administration in mouse at a dose of 40 mg/kg; type: functional; details: route oral; how it was run: as §4
Mus musculus [26] = assay: Anticonvulsant activity against pentylenetetrazole-induced convulsions, after 5 hour of peroral administration in mouse at a dose of 40 mg/kg; type: functional; details: route oral
How it was run: (§8)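 Male mice dosed orally (arabic gum, 10 mL/kg) 1 or 5 h before challenge with tryptamine 100 mg/kg iv, pentylenetetrazol 110 mg/kg ip, or maximal electroshock. Protection means no bilateral forepaw clonic seizures and head twitches (tryptamine) or no tonic hind-limb extension (others). ED50 protects 50% of mice.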

Rattus norvegicus [27] = assay: Antagonistic activity against apomorphine-induced stereotypy, after 5 hour of peroral administration in rats at a dose of 100 mg/kg; type: functional; details: route oral; how it was run: as §6
Mus musculus [28] = assay: Anticonvulsant activity against pentylenetetrazole-induced convulsions, after 1 hour of peroral administration in mouse at a dose of 40 mg/kg; type: functional; details: route oral; how it was run: as §8

O=c1[nH]c(-c2ccc(F)cc2)c(CCN2CCN(c3cc(Cl)cc(Cl)c3)CC2)o1 [LODIPERONE]
inhibition in vivo at 200 mg/kg (Mus musculus [1]): 10%
inhibition in vivo at 100 mg/kg (Mus musculus [2]): 0%
inhibition in vivo at 100 mg/kg (Mus musculus [3]): 30%
inhibition in vivo at 100 mg/kg (Mus musculus [4]): 0%
inhibition in vivo at 100 mg/kg (Mus musculus [5]): 0%
inhibition in vivo at 100 mg/kg (Mus musculus [6]): 0%
inhibition in vivo at 40 mg/kg (Mus musculus [7]): 0%
inhibition in vivo at 40 mg/kg (Rattus norvegicus [8]): 10%
inhibition in vivo at 40 mg/kg (Rattus norvegicus [9]): 10%
inhibition in vivo at 100 mg/kg (Rattus norvegicus [10]): 0%
inhibition in vivo at 40 mg/kg (Rattus norvegicus [11]): 44%
inhibition in vivo at 100 mg/kg (Mus musculus [12]): 0%

CN(C)CCCN1c2ccccc2Sc2ccc(Cl)cc21 [CHLORPROMAZINE]
ED50 (Mus musculus [13]): 2.9 mg/kg
inhibition in vivo at 15 mg/kg (Mus musculus [14]): 0%
ED50 (dog (Canis familiaris) [15]): 7.5 mg/kg

COc1ccccc1N1CCN(CCc2oc(=O)[nH]c2-c2ccc(F)cc2)CC1 [ZOLOPERONE]
inhibition in vivo at 200 mg/kg (Mus musculus [16]): 0%
inhibition in vivo at 60 mg/kg (Mus musculus [17]): 0%
inhibition in vivo at 60 mg/kg (Mus musculus [18]): 0%
inhibition in vivo at 60 mg/kg (Mus musculus [19]): 0%

O=C(CCCN1CCC(O)(c2ccc(Cl)cc2)CC1)c1ccc(F)cc1 [HALOPERIDOL]
inhibition in vivo at 9.4 mg/kg (Mus musculus [20]): 0%
ED50 (dog (Canis familiaris) [21]): 0.04 mg/kg

COc1ccccc1N1CCN(CCCC(=O)c2ccc(F)cc2)CC1 [FLUANISONE]
inhibition in vivo at 100 mg/kg (Mus musculus [22]): 30%
inhibition in vivo at 60 mg/kg (Mus musculus [23]): 0%
inhibition in vivo at 40 mg/kg (Mus musculus [24]): 0%
inhibition in vivo at 40 mg/kg (Mus musculus [25]): 0%
inhibition in vivo at 40 mg/kg (Mus musculus [26]): 0%
inhibition in vivo at 100 mg/kg (Rattus norvegicus [27]): 0%
inhibition in vivo at 40 mg/kg (Mus musculus [28]): 0%
